In ChEMBL document CHEMBL1129264, “Mercaptoacyl dipeptides as orally active dual inhibitors of angiotensin-converting enzyme and neutral endopeptidase” (1996):
Values belong to the compound of their own block, whether it stands above or below them.

Tests used:
Type in all cases: organism-based
[1] = target: T1, Angiotensin-converting enzyme (Rattus norvegicus) (UniProt P47820); test: Compound was tested for plasma inhibition of Angiotensin I converting enzyme activity in the conscious rat. Expressed as Inhibition of AI pressor response at 6 hr at a dose of 12.8 mg/kg po; set-up: dose 12.8 mg/kg
T1 sequence (whole entry): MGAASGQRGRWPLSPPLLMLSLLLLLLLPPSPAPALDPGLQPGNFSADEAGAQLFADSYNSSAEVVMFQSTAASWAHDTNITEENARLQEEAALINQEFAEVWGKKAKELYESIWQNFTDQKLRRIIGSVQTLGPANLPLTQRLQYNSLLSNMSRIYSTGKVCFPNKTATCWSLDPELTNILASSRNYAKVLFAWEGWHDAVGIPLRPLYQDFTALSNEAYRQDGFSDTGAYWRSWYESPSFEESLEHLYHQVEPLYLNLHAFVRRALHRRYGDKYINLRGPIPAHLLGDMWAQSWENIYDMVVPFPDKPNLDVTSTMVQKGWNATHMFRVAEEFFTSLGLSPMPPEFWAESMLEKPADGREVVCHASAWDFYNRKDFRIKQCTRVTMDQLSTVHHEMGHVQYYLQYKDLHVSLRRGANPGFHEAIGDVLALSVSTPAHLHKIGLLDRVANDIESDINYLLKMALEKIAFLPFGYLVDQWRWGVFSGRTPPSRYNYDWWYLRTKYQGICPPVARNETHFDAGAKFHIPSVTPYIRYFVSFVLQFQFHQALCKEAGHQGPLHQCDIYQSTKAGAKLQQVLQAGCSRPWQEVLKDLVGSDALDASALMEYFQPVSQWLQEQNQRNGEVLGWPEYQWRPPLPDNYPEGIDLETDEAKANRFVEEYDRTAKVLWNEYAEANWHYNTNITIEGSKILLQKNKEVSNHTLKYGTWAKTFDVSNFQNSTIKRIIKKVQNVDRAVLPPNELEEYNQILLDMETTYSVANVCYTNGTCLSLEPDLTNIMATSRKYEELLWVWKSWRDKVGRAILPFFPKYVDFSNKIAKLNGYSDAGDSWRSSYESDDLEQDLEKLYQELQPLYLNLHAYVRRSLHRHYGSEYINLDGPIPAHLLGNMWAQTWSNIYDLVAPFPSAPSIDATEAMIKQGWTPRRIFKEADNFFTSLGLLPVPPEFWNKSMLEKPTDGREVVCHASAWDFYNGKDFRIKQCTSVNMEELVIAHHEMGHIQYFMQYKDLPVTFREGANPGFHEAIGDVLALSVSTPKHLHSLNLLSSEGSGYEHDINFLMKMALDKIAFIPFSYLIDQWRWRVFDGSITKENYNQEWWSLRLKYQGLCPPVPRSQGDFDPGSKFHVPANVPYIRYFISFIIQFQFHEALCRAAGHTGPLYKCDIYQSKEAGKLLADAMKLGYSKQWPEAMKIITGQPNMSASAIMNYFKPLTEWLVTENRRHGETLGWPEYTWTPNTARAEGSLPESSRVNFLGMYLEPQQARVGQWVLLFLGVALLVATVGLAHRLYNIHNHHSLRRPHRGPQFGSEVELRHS
Method in brief: (§1)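 Male conscious normotensive Sprague-Dawley rats (275-390 g), prepared under methohexital sodium (75 mg/kg ip) with femoral arterial and venous catheters. The next day, pressor responses to three angiotensin-I challenges (300 ng/kg iv) were recorded. Compound was then given orally and angiotensin-I challenges were repeated at set times. Percent inhibition is relative to the mean of the three baseline responses.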

[2] = target: T1, Angiotensin-converting enzyme (Rattus norvegicus); test: Compound was tested for plasma inhibition of Angiotensin I converting enzyme activity in the conscious rat. Expressed as Inhibition of AI pressor response at 1 hr at a dose of 12.8 mg/kg po; set-up: dose 12.8 mg/kg
Method in brief: (§2)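 Male conscious normotensive Sprague-Dawley rats (275-390 g), given femoral arterial and venous catheters under methohexital sodium (75 mg/kg ip) anesthesia. Next day, pressor responses to three angiotensin-I challenges (300 ng/kg iv) recorded by direct arterial pressure. Compound then dosed orally, and AI challenge repeated at set times. Each post-dose response compared with the mean of the three baseline responses, giving % inhibition.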

[3] = target: T1, Angiotensin-converting enzyme (Rattus norvegicus); test: Compound was tested for plasma inhibition of Angiotensin I converting enzyme activity in the conscious rat. Expressed as Inhibition of AI pressor response at 2 hr at a dose of 12.8 mg/kg po; set-up: dose 12.8 mg/kg; method in brief: as §2
[4] = target: T1, Angiotensin-converting enzyme (Rattus norvegicus); test: Compound was tested for plasma inhibition of Angiotensin I converting enzyme activity in the conscious rat. Expressed as Inhibition of AI pressor response at 4 hr at a dose of 12.8 mg/kg po; set-up: dose 12.8 mg/kg; method in brief: as §2
[5] = target: T1, Angiotensin-converting enzyme (Rattus norvegicus); test: Compound was tested for plasma inhibition of Angiotensin I converting enzyme activity in the conscious rat. Expressed as Inhibition of AI pressor response at 1 hr at a dose of 10 mg/kg po; set-up: dose 10 mg/kg; method in brief: as §2
[6] = target: T1, Angiotensin-converting enzyme (Rattus norvegicus); test: Compound was tested for plasma inhibition of Angiotensin I converting enzyme activity in the conscious rat. Expressed as Inhibition of AI pressor response at 6 hr at a dose of 10 mg/kg po; set-up: dose 10 mg/kg; method in brief: as §1
[7] = target: T1, Angiotensin-converting enzyme (Rattus norvegicus); test: Compound was tested for plasma inhibition of Angiotensin I converting enzyme activity in the conscious rat. Expressed as Inhibition of AI pressor response at 4 hr at a dose of 10 mg/kg po; set-up: dose 10 mg/kg; method in brief: as §2
[8] = target: T1, Angiotensin-converting enzyme (Rattus norvegicus); test: Compound was tested for plasma inhibition of Angiotensin I converting enzyme activity in the conscious rat. Expressed as Inhibition of AI pressor response at 2 hr at a dose of 10 mg/kg po; set-up: dose 10 mg/kg; method in brief: as §2
[9] = target: T1, Angiotensin-converting enzyme (Rattus norvegicus); test: Compound was tested for plasma inhibition of Angiotensin I converting enzyme activity in the conscious rat. Expressed as Inhibition of AI pressor response at 1 hr at a dose of 11.7 mg/kg po; set-up: dose 11.7 mg/kg; method in brief: as §2
[10] = target: T1, Angiotensin-converting enzyme (Rattus norvegicus); test: Compound was tested for plasma inhibition of Angiotensin I converting enzyme activity in the conscious rat. Expressed as Inhibition of AI pressor response at 6 hr at a dose of 11.7 mg/kg po; set-up: dose 11.7 mg/kg; method in brief: as §1
[11] = target: T1, Angiotensin-converting enzyme (Rattus norvegicus); test: Compound was tested for plasma inhibition of Angiotensin I converting enzyme activity in the conscious rat. Expressed as Inhibition of AI pressor response at 2 hr at a dose of 11.7 mg/kg po; set-up: dose 11.7 mg/kg; method in brief: as §2
[12] = target: T1, Angiotensin-converting enzyme (Rattus norvegicus); test: Compound was tested for plasma inhibition of Angiotensin I converting enzyme activity in the conscious rat. Expressed as Inhibition of AI pressor response at 4 hr at a dose of 11.7 mg/kg po; set-up: dose 11.7 mg/kg; method in brief: as §2
[13] = target: T1, Angiotensin-converting enzyme (Rattus norvegicus); test: Compound was tested for plasma inhibition of Angiotensin I converting enzyme activity in the conscious rat. Expressed as Inhibition of AI pressor response at 6 hr at a dose of 13.1 mg/kg po; set-up: dose 13.1 mg/kg; method in brief: as §1
[14] = target: T1, Angiotensin-converting enzyme (Rattus norvegicus); test: Compound was tested for plasma inhibition of Angiotensin I converting enzyme activity in the conscious rat. Expressed as Inhibition of AI pressor response at 4 hr at a dose of 13.1 mg/kg po; set-up: dose 13.1 mg/kg; method in brief: as §1
[15] = target: T1, Angiotensin-converting enzyme (Rattus norvegicus); test: Compound was tested for plasma inhibition of Angiotensin I converting enzyme activity in the conscious rat. Expressed as Inhibition of AI pressor response at 2 hr at a dose of 13.1 mg/kg po; set-up: dose 13.1 mg/kg; method in brief: as §2
[16] = target: T1, Angiotensin-converting enzyme (Rattus norvegicus); test: Compound was tested for plasma inhibition of Angiotensin I converting enzyme activity in the conscious rat. Expressed as Inhibition of AI pressor response at 1 hr at a dose of 13.1 mg/kg po; set-up: dose 13.1 mg/kg; method in brief: as §2
[17] = target: T1, Angiotensin-converting enzyme (Rattus norvegicus); test: Compound was tested for plasma inhibition of Angiotensin I converting enzyme activity in the conscious rat. Expressed as Inhibition of AI pressor response at 2 hr at a dose of 12.4 mg/kg po; set-up: dose 12.4 mg/kg; method in brief: as §2
[18] = target: T1, Angiotensin-converting enzyme (Rattus norvegicus); test: Compound was tested for plasma inhibition of Angiotensin I converting enzyme activity in the conscious rat. Expressed as Inhibition of AI pressor response at 6 hr at a dose of 12.4 mg/kg po; set-up: dose 12.4 mg/kg; method in brief: as §1
[19] = target: T1, Angiotensin-converting enzyme (Rattus norvegicus); test: Compound was tested for plasma inhibition of Angiotensin I converting enzyme activity in the conscious rat. Expressed as Inhibition of AI pressor response at 1 hr at a dose of 12.4 mg/kg po; set-up: dose 12.4 mg/kg; method in brief: as §2
[20] = target: T1, Angiotensin-converting enzyme (Rattus norvegicus); test: Compound was tested for plasma inhibition of Angiotensin I converting enzyme activity in the conscious rat. Expressed as Inhibition of AI pressor response at 4 hr at a dose of 12.4 mg/kg po; set-up: dose 12.4 mg/kg; method in brief: as §2
[21] = target: T1, Angiotensin-converting enzyme (Rattus norvegicus); test: Compound was tested for plasma inhibition of Angiotensin I converting enzyme activity in the conscious rat. Expressed as Inhibition of AI pressor response at 2 hr at a dose of 14.3 mg/kg po; set-up: dose 14.3 mg/kg; method in brief: as §2
[22] = target: T1, Angiotensin-converting enzyme (Rattus norvegicus); test: Compound was tested for plasma inhibition of Angiotensin I converting enzyme activity in the conscious rat. Expressed as Inhibition of AI pressor response at 6 hr at a dose of 14.3 mg/kg po; set-up: dose 14.3 mg/kg; method in brief: as §1
[23] = target: T1, Angiotensin-converting enzyme (Rattus norvegicus); test: Compound was tested for plasma inhibition of Angiotensin I converting enzyme activity in the conscious rat. Expressed as Inhibition of AI pressor response at 4 hr at a dose of 14.3 mg/kg po; set-up: dose 14.3 mg/kg; method in brief: as §1
[24] = target: T1, Angiotensin-converting enzyme (Rattus norvegicus); test: Compound was tested for plasma inhibition of Angiotensin I converting enzyme activity in the conscious rat. Expressed as Inhibition of AI pressor response at 1 hr at a dose of 14.3 mg/kg po; set-up: dose 14.3 mg/kg; method in brief: as §2

inhibition [5]: 86%
inhibition [6]: 47%
inhibition [7]: 83%
inhibition [8]: 81%
Compound: CCOC(=O)[C@H](Cc1ccc(O)cc1)NC(=O)C1(NC(=O)[C@H](SC(C)=O)C(C)C)CCCC1

inhibition [5]: 76%
inhibition [6]: 14%
inhibition [7]: 25%
inhibition [8]: 72%
Compound: COC(=O)[C@H](Cc1ccc(O)cc1)NC(=O)C1(NC(=O)[C@H](SC(C)=O)C(C)C)CCCC1

inhibition [13]: 28%
inhibition [14]: 54%
inhibition [15]: 74%
inhibition [16]: 72%
Compound: CC(=O)S[C@@H](C(=O)NC1(C(=O)N[C@@H](Cc2ccc(O)cc2)C(=O)OCc2ccccc2)CCCC1)C(C)C

inhibition [21]: 30%
inhibition [22]: 10%
inhibition [23]: 36%
inhibition [24]: 45%
Compound: CCOC(=O)[C@H](Cc1ccc(OC(=O)c2ccccc2)cc1)NC(=O)C1(NC(=O)[C@H](SC(C)=O)C(C)C)CCCC1

Further lines, the compound ahead of its results:

Compound: CCOC(=O)[C@H](Cc1ccc(O)cc1)NC(=O)C1(NC(=O)[C@H](SC(=O)CN(C)C)C(C)C)CCCC1
inhibition [1]: 18%
inhibition [2]: 70%
inhibition [3]: 63%
inhibition [4]: 35%

Compound: CCOC(=O)[C@H](Cc1ccc(OC)cc1)NC(=O)C1(NC(=O)[C@H](SC(=O)COC)C(C)C)CCCC1
inhibition [9]: 81%
inhibition [10]: 52%
inhibition [11]: 91%
inhibition [12]: 76%

Compound: CC(=O)S[C@@H](C(=O)NC1(C(=O)N[C@@H](Cc2ccc(O)cc2)C(=O)OCC(C)C)CCCC1)C(C)C
inhibition [17]: 77%
inhibition [18]: 20%
inhibition [19]: 76%
inhibition [20]: 69%

Compound: CCOC(=O)[C@H](Cc1ccc(OC(=O)CC)cc1)NC(=O)C1(NC(=O)[C@H](SC(C)=O)C(C)C)CCCC1
inhibition [13]: 4%
inhibition [14]: 23%
inhibition [15]: 35%
inhibition [16]: 50%
